Compounds with a hit are over-represented: about 1.5% of the library has one in this group of screens.
p97 inhibitor – inhibitors of human p97 ATPase, primary screen, biochemical; recombinant p97 ATPase, Kinase-Glo ATP luminescence, 3 h; 0.42% of 220,000 active; Transitional endoplasmic reticulum ATPase (Homo sapiens), P55072; inhibition, % at 8 µM; in the data active = inhibition above about 15%;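 note: 0% = DMSO vehicle and 100% = wells lacking enzyme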
Hsp70 activator – Hsp70 transcriptional activators, primary screen, cell-based, HeLa, Hsp70 promoter luciferase, luminescence, 10 µM. HeLa Hsp70 promoter luciferase reporter; scaled: vehicle 0, proteasome-inhibitor control 100%. activation, % at 10 µM. 0.04% of 200,000 active. AID 1203, 2008;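 active = activation above the mean across all tested compounds plus 3 SD, cutoff set per campaign, cut at about 5.5% in these data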;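 note: 100% = MG132 at 30 µM as the positive control and 0% = DMSO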
RBBP9 inhibitor – human RBBP9 inhibitors, primary screen, biochemical, fluorescence polarization, FP-Rh probe, HTS; Serine hydrolase RBBP9 (Homo sapiens), O75884; 0.2% of 220,000 active; recombinant RBBP9; AID 1515, 2009; inhibition, % at 7.94 µM;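 active = inhibition above the campaign mean of all tested compounds plus 3 SD, cut at about 14% in these data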;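 note: plate controls were DMSO wells with RBBP9 for no effect and wells lacking RBBP9 protein for full effect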
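Test system: recombinant human RBBP9. Quantity: 2.5 µM RBBP9 dispensing solution, before mixing. Detection: FP readout at 525/598 nm. Reagent: Serine-hydrolase probe FP-Rh, 375 nM pre-mixing. Measure: % inhibition. Control set: DMSO-treated enzyme wells and wells lacking RBBP9. Buffer or medium: Tris-NaCl-Pluronic buffer, pH 8.0. Times: preincubation 30 min plus labeling 45 min at 25 °C.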
PKD1 kinase inh – inhibitors of human PKD1 kinase, biochemical, fluorescence polarization. PKD1 kinase fluorescence polarization assay. inhibition, % (concentration not given with the values). AID 797, 2007. 0.056% of 200,000 active; in the data active = inhibition above about 50%
PP1 counter – PP1-alpha phosphatase inhibitors, primary screen, counter-screen for PP5 inhibitor project, biochemical, fluorescence, OMFP substrate, single point; Serine/threonine-protein phosphatase PP1-alpha catalytic subunit (Homo sapiens), P62136; purified PP1alpha; inhibition, % at 6.7 µM; 0.9% of 320,000 active;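 active = inhibition above the mean inhibition of all tested compounds plus 3 SD, computed separately for each screening campaign, cut at about 15% in these data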
PP5 primary – PP5 phosphatase inhibitors, primary screen, biochemical, fluorescence; purified PP5c, OMFP substrate fluorescence; 0.18% of 320,000 active; inhibition, % at 6.7 µM; Serine/threonine-protein phosphatase 5 (Homo sapiens), P53041;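 active = inhibition above the campaign's mean inhibition across all tested compounds plus 3 SD, cut at about 9.5% in these data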;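 note: 0% = DMSO only and 100% = 100 µM cantharidin control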
* = called active by the depositor.

Screening O=C1C2C3C=CC(CO)(O3)C2C(=O)N1c1ccccc1-c1ccccc1 (stereo unspecified) returned p97 inhibitor 2, Hsp70 activator 0, RBBP9 inhibitor 33*, PKD1 kinase inh -4, PP1 counter 6 and PP5 primary 2.
Screening COc1cc(C2Nc3cccc4cccc(c34)N2)cc(OC)c1O returned p97 inhibitor 4, Hsp70 activator 0, RBBP9 inhibitor -5, PKD1 kinase inh 1, PP1 counter 36* and PP5 primary -1.
`CN1CCN(C(=O)c2ccc(CSc3nc4ccncc4n3Cc3ccc(F)cc3)cc2)CC1` gave p97 inhibitor 16*, Hsp70 activator 0, RBBP9 inhibitor -1, PKD1 kinase inh -16, PP1 counter 5 and PP5 primary 0.
`Cc1ccc(C)c(COC(=O)c2cc(S(=O)(=O)N3CCCCC3)ccc2N2CCOCC2)c1` gave PP1 counter -2 and PP5 primary 2.
For COC(=O)CCC(=O)OC1(C)C(=O)C=C2C=C(C3CC3)N(C(CO)CO)C=C2C1=O (stereo unspecified) the results were PP1 counter 8 and PP5 primary 4.
Cc1ccc(C(=O)Nc2nnc(CC(=O)N/N=C/c3ccncc3)s2)cc1 was read as p97 inhibitor -5, Hsp70 activator 0, RBBP9 inhibitor -5, PKD1 kinase inh 0, PP1 counter 15* and PP5 primary 2.
`Clc1ccc(-c2ccc(CNCc3ccccn3)o2)cc1` gave PP1 counter 7 and PP5 primary 2.
`COCCn1c(C)cc(C(=O)COc2ccc(C)nc2[N+](=O)[O-])c1C` gave p97 inhibitor 15*, Hsp70 activator 0, RBBP9 inhibitor -2, PKD1 kinase inh 0, PP1 counter 2 and PP5 primary 4.
Screening O=C(Nc1nc(-c2ccccn2)cs1)c1ccco1 returned p97 inhibitor 3, Hsp70 activator 3, RBBP9 inhibitor 0, PKD1 kinase inh 3, PP1 counter 16* and PP5 primary 0.
CCOC(=O)c1cccnc1NC(=O)c1ccccc1 was read as p97 inhibitor 3, Hsp70 activator 0, RBBP9 inhibitor -6, PKD1 kinase inh 4, PP1 counter -7 and PP5 primary 2.
Screening COc1ccccc1-c1nnc(NC(=O)c2ccc(S(=O)(=O)N(C)CC3CCCO3)cc2)o1 (stereo unspecified) returned PP1 counter 17* and PP5 primary 3.
For CCCc1cc(=O)n2[nH]c(C)c(-c3ccccc3)c2n1 the results were p97 inhibitor 2, Hsp70 activator 0, RBBP9 inhibitor -1, PKD1 kinase inh 0, PP1 counter 0 and PP5 primary -2.
For CC(C)CC1Nc2ncnc(N3CCN(c4ccccn4)CC3)c2N(Cc2ccc(Br)cc2)C1=O (stereo unspecified) the results were PP1 counter 17* and PP5 primary 2.
CCS(=O)(=O)c1ccc(OC)c(N=Nc2ccc(O)c3ncccc23)c1 was read as p97 inhibitor 0, Hsp70 activator 0, RBBP9 inhibitor 9, PKD1 kinase inh 11, PP1 counter 15* and PP5 primary 2.
CC(C)C[C@@H]1NC(=O)[C@H](Cc2ccc(O)cc2)NC(=O)c2cc([N+](=O)[O-])cc(I)c2NCCC[C@@H](C(N)=O)NC1=O was read as p97 inhibitor 16*, Hsp70 activator 0, RBBP9 inhibitor -16, PKD1 kinase inh -6, PP1 counter 10 and PP5 primary 1.
`Cc1noc(/C=C/c2ccco2)c1S(=O)(=O)N1CCC(C(=O)N2c3ccccc3CC2C)CC1` (stereo unspecified) gave p97 inhibitor 3, Hsp70 activator 0, RBBP9 inhibitor -11, PKD1 kinase inh 2, PP1 counter 17* and PP5 primary 0.
For CNS(=O)(=O)c1cc(Br)ccc1S(=O)c1ccccc1C(=O)O (stereo unspecified) the results were p97 inhibitor 5, RBBP9 inhibitor 5, PP1 counter -1 and PP5 primary 0.
For CCc1ccc2[nH]c(=O)c(C3C(C#N)=C(N)Oc4c3ccc3cccnc43)cc2c1 (stereo unspecified) the results were p97 inhibitor 0, Hsp70 activator 0, RBBP9 inhibitor -2, PKD1 kinase inh -2, PP1 counter 23* and PP5 primary 1.
For CCCCNc1c([N+](=O)[O-])ncn1C the results were p97 inhibitor 4, RBBP9 inhibitor -1, PP1 counter -5 and PP5 primary -1.
Screening CCCCn1nc2cc(C(=O)NCc3cc(C(F)(F)F)cc(C(F)(F)F)c3)ccc2c1OC returned p97 inhibitor -1, Hsp70 activator 0, RBBP9 inhibitor -8, PKD1 kinase inh -9, PP1 counter 2 and PP5 primary 5.
C=CCn1c(COc2ccccc2-c2ccccc2)nnc1SCC(=O)NC(=O)NCc1ccco1 was read as p97 inhibitor -3, Hsp70 activator 0, RBBP9 inhibitor -10, PKD1 kinase inh -4, PP1 counter 16* and PP5 primary 5.
`Cn1ccnc1C(=O)Cc1ccc([N+](=O)[O-])cc1` gave PP1 counter -4 and PP5 primary -1.
For Cc1ccc(S(=O)(=O)N2CCC(=O)CC2)cc1 the results were PP1 counter -6 and PP5 primary -8.
`NNC(=O)c1cc2c(N3CCC(Cc4ccccc4)CC3)ncnc2s1` gave p97 inhibitor -1, Hsp70 activator 0, RBBP9 inhibitor -9, PKD1 kinase inh -8, PP1 counter 16* and PP5 primary 0.
Screening CCC1C/C(=C\c2cccnc2)C(=O)/C(=C/c2cccnc2)C1 (stereo unspecified) returned p97 inhibitor -2, Hsp70 activator 25*, RBBP9 inhibitor -2 and PKD1 kinase inh -14.
